Experimental data from article PMC9989852 (Food and chemical toxicology : an international journal …, 2022).
“And” between values parts separate entries of the source, which are not always exact repeats. Identical values can stand only once.

How the values were obtained:
ear pinna [1] = assay: Ear; type: in vivo, B6C3F1 mice; conditions: dermal, 28 days, mice affected of 5
Summary of the method: (§1)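 Female B6C3F1 mice (5/group) received 25 μl/ear on the dorsal ear surfaces daily, with acetone as vehicle. Tissues were formalin-fixed about 24 h after the last dose: liver remainder, half spleen, right kidney and half ear pinna. Sections were paraffin-embedded, cut at 5 μm and stained with H&E. A veterinary pathologist read them per STP guideline and graded 1 (minimal) to 5 (severe) by extent.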

[2] = PFAS concentration in pooled urine; type: in vivo, B6C3F1 mice; conditions: 5%, dermal, 28 days; 5 pooled samples
Summary of the method: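 Urine was caught in a weigh boat as it was excreted during CO2 euthanasia, about 24 h after the final daily ear dose (25 μl/ear, acetone vehicle; female B6C3F1 mice). The 5 mice per group were pooled, with variable volume. Samples underwent solid-phase extraction and LC/MS/MS, as linear isomer for short-chain analytes and linear plus branched for the comparator. Each group gave a single value without statistics.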

B6C3F1 mice = assay: Organ weights and body weight after 28-day dermal exposure; type: in vivo; conditions: 28 days
[3] = PFAS concentration in serum; type: in vivo, B6C3F1 mice; conditions: 1.25%–5%, dermal, 28 days
Summary of the method: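 Serum came by cardiac puncture about 24 h after the final daily ear dose (25 μl/ear, acetone vehicle; female B6C3F1 mice). Samples underwent solid-phase extraction and LC/MS/MS. Short-chain analytes were quantified as linear isomer only; the legacy comparator was quantified as linear plus branched. Data are mean ± SE of 4–5 mice, one-way ANOVA with Dunnett's vs vehicle.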

liver (caudate) = assay: Liver gene expression; type: in vivo, B6C3F1 mice; conditions: dermal, 28 days
Summary of the method: (§2)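 Dosing was daily topical to both dorsal ears (25 μl/ear, acetone vehicle) in female B6C3F1 mice. Liver caudate lobe or half ear pinna was stored in RNAlater and homogenized in RLT buffer. RNA was isolated on RNeasy columns with DNase, and 1–2 μg was reverse-transcribed. TaqMan real-time PCR was read as 2−ΔΔCT vs vehicle, normalized to β-actin. Statistics: ANOVA/Dunnett's, or Kruskal-Wallis/Dunn's for unequal variance.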

liver = assay: Liver histopathology after 28-day dermal exposure; type: in vivo, B6C3F1 mice; conditions: 28 days, mice affected of 5
Summary of the method: as §1

kidney, spleen = assay: Kidney and spleen histopathology after 28-day dermal exposure; type: in vivo, B6C3F1 mice; conditions: 1.25–5%, 28 days, data not shown
Summary of the method: as §1

ear pinna [4] = assay: Skin; type: in vivo, B6C3F1 mice; conditions: dermal, 28 days
Summary of the method: as §2

[5] = system: auricular draining lymph nodes (dLNs); assay: Draining lymph node phenotyping by flow cytometry after 28-day dermal exposure; type: in vivo, B6C3F1 mice; conditions: 28 days
Summary of the method: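 Female B6C3F1 mice (5/group) received 25 μl/ear daily to the dorsal ears in acetone. About 24 h after the last dose, tissues went into RPMI: both auricular dLNs, half spleen and one ear pinna. Single-cell suspensions were acquired on an LSR II, with populations gated per supplemental strategy and FMO gating controls. Results are mean ± SE, n=5, by one-way ANOVA.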

O=C(O)C(F)(F)C(F)(F)C(F)(F)C(F)(F)C(F)(F)C(F)(F)F [PFHpA, Perfluoroheptanoic acid]
Ear: Degeneration/regeneration, cartilage, focal, Mild (incidence) (ear pinna [1]; 1.25%): 0 | Ear: Fibrosis, dermis, focal, Minimal (incidence) (ear pinna [1]; 1.25%): 0 | Ear: Hyperkeratosis, epidermis, focal, Mild (incidence) (ear pinna [1]; 1.25%): 0 | Ear: Hyperkeratosis, epidermis, focal, Minimal (incidence) (ear pinna [1]; 1.25%): 0 | Ear: Hyperplasia, epidermis, focal, Mild (incidence) (ear pinna [1]; 1.25%): 0 | Ear: Hyperplasia, epidermis, focal, Minimal (incidence) (ear pinna [1]; 1.25%): 0 | Ear: Inflammation, mixed cell, dermis, Minimal (incidence) (ear pinna [1]; 1.25%): 0 | Ear: Inflammation, mononuclear cell, dermis, Minimal (incidence) (ear pinna [1]; 1.25%): 0 | Ear: Necrosis, epidermis, multifocal, Minimal (incidence) (ear pinna [1]; 1.25%): 0 | Ear: Degeneration/regeneration, cartilage, focal, Mild (incidence) (ear pinna [1]; 2.5%): 0 | Ear: Fibrosis, dermis, focal, Minimal (incidence) (ear pinna [1]; 2.5%): 0 | Ear: Hyperkeratosis, epidermis, focal, Mild (incidence) (ear pinna [1]; 2.5%): 0 | Ear: Hyperkeratosis, epidermis, focal, Minimal (incidence) (ear pinna [1]; 2.5%): 0 | Ear: Hyperplasia, epidermis, focal, Mild (incidence) (ear pinna [1]; 2.5%): 0 | Ear: Hyperplasia, epidermis, focal, Minimal (incidence) (ear pinna [1]; 2.5%): 2/5 and 2 | Ear: Inflammation, mixed cell, dermis, Minimal (incidence) (ear pinna [1]; 2.5%): 0 | Ear: Inflammation, mononuclear cell, dermis, Minimal (incidence) (ear pinna [1]; 2.5%): 0 | Ear: Necrosis, epidermis, multifocal, Minimal (incidence) (ear pinna [1]; 2.5%): 0 | Ear: Fibrosis, dermis, focal, Minimal (incidence) (ear pinna [1]; 5%): 0 | Ear: Hyperkeratosis, epidermis, focal, Mild (incidence) (ear pinna [1]; 5%): 0 | Ear: Hyperkeratosis, epidermis, focal, Minimal (incidence) (ear pinna [1]; 5%): 4/5 and 4 | Ear: Hyperplasia, epidermis, focal, Mild (incidence) (ear pinna [1]; 5%): 1/4 and 1 | Ear: Hyperplasia, epidermis, focal, Minimal (incidence) (ear pinna [1]; 5%): 4/5 and 4 | Ear: Inflammation, mixed cell, dermis, Minimal (incidence) (ear pinna [1]; 5%): 1 | Ear: Inflammation, mononuclear cell, dermis, Minimal (incidence) (ear pinna [1]; 5%): 1 | Ear: Necrosis, epidermis, multifocal, Minimal (incidence) (ear pinna [1]; 5%): 0 | urine PFAS concentration [2]: 1200 µg/mL | body weight or overt signs of toxicity (B6C3F1 mice; 1.25–5%): no changes | thymus weights (% body weight) (B6C3F1 mice; 2.5%, not dose dependent): significantly increased | Liver weight (% body weight), increase vs vehicle-treated mice (B6C3F1 mice; 5%): 18% | kidney weights (% body weight) (B6C3F1 mice; 5%): significantly increased | PFAS serum concentration vs vehicle [3]: significant increase | liver Pparγ expression (liver (caudate); 1.25%): increasing | liver Pparδ expression (liver (caudate); 1.25%): decreasing | liver Cd36 gene expression, increase (liver (caudate); 2.5%): 4 fold | liver Lpl gene expression, increase (liver (caudate); 2.5%): 2.2 fold | liver Pparδ expression (liver (caudate); 2.5%): decreasing | liver Acox1 gene expression (liver (caudate); 5%): increase | liver Cd36 gene expression, increase (liver (caudate); 5%): 4.8 fold | liver Lpl gene expression, increase (liver (caudate); 5%): 2.3 fold | liver Pltp gene expression (liver (caudate); 5%): increase | liver Pparδ expression (liver (caudate); 5%): decreasing | Liver: Hypertrophy, centrilobular, hepatocyte, Mild (incidence) (liver; 1.25%): 0 | Liver: Hypertrophy, centrilobular, hepatocyte, Minimal (incidence) (liver; 1.25%): 3/5 and 3 | Liver: Hypertrophy, centrilobular, hepatocyte, Mild (incidence) (liver; 2.5%): 0 | Liver: Hypertrophy, centrilobular, hepatocyte, Minimal (incidence) (liver; 2.5%): 5/5 and 5 | Liver: Hypertrophy, centrilobular, hepatocyte, Mild (incidence) (liver; 5%): 3/5 and 3 | Liver: Hypertrophy, centrilobular, hepatocyte, Minimal (incidence) (liver; 5%): 2/5 and 2 | microscopic observations in the kidney or the spleen (kidney, spleen): No PFPeA, PFHxA, or PFHpA-related microscopic observations | skin PPARα gene expression (ear pinna [4]; 1.25–5%): no significant decrease | skin Pparδ gene expression (ear pinna [4]; 1.25–5%): no changes | skin Flg gene expression (ear pinna [4]; 2.5%): increased | skin Krt10 gene expression (ear pinna [4]; 2.5%): increased | skin Pparγ gene expression (ear pinna [4]; 2.5%): decreased | skin Flg gene expression (ear pinna [4]; 5%): increased | skin Krt10 gene expression (ear pinna [4]; 5%): increased | skin Lor gene expression (ear pinna [4]; 5%): increased | skin Pparγ gene expression (ear pinna [4]; 5%): decreased | skin S100a8 gene expression, increase (ear pinna [4]; 5%): 6.7 fold | skin Serpine1 gene expression, increase (ear pinna [4]; 5%): 1.7 fold | skin Tslp gene expression, increase (ear pinna [4]; 5%): 5.1 fold | dLN B-cells cell number ([5]; 1.25%): 5.40 ± 0.44 × 10^5 | dLN B-cells frequency ([5]; 1.25%): 13.44 ± 1.00% | dLN CD4^+ cell number ([5]; 1.25%): 1.77 ± 0.17 × 10^6 | dLN CD4^+ frequency ([5]; 1.25%): 43.44 ± 1.00% | dLN CD8^+ cell number ([5]; 1.25%): 11.50 ± 0.97 × 10^5 | dLN CD8^+ frequency ([5]; 1.25%): 28.26 ± 0.62% | dLN CD11b+ cell number ([5]; 1.25%): 3.18 ± 0.81 × 10^4 | dLN CD11b+ frequency ([5]; 1.25%): 0.74 ± 0.16% | dLN CD86 B-cells ([5]; 1.25%): 851.20 ± 55.68 MFI | dLN CD86 DCs ([5]; 1.25%): 22.90 ± 1.99 MFI x 10^2 | dLN Dendritic Cells cell number ([5]; 1.25%): 15.60 ± 6.03 × 10^4 | dLN Dendritic Cells frequency ([5]; 1.25%): 4.23 ± 1.95% | dLN Eosinophils cell number ([5]; 1.25%): 7.53 ± 1.81 × 10^2 | dLN MHCII B-cells ([5]; 1.25%): 33.30 ± 3.62 MFI × 10^2 | dLN NK cell number ([5]; 1.25%): 1.84 ± 0.21 × 10^4 | dLN NK frequency ([5]; 1.25%): 0.45 ± 0.03 % | dLN Neutrophils cell number ([5]; 1.25%): 8.55 ± 1.38 × 10^2 | dLN Total Cellularity ([5]; 1.25%): 4.05 ± 0.31 × 10^6 | dLN B-cells cell number ([5]; 2.5%): 8.69 ± 0.16 × 10^5 | dLN B-cells frequency ([5]; 2.5%): 14.86 ± 0.84% | dLN CD4^+ cell number ([5]; 2.5%): 2.47 ± 0.44 × 10^6 | dLN CD4^+ frequency ([5]; 2.5%): 41.54 ± 0.58% | dLN CD8^+ cell number ([5]; 2.5%): 17.20 ± 3.10 × 10^5 | dLN CD8^+ frequency ([5]; 2.5%): 28.6 ± 0.62% | dLN CD11b+ cell number ([5]; 2.5%): 6.87 ± 1.47 × 10^4 | dLN CD11b+ frequency ([5]; 2.5%): 1.09 ± 0.09% | dLN CD86 B-cells ([5]; 2.5%): 908.40 ± 44.09 MFI | dLN CD86 DCs ([5]; 2.5%): 25.10 ± 0.72 MFI x 10^2 | dLN Dendritic Cells cell number ([5]; 2.5%): 9.50 ± 1.42 × 10^4 | dLN Dendritic Cells frequency ([5]; 2.5%): 1.70 ± 0.17% | dLN Eosinophils cell number ([5]; 2.5%): 20.40 ± 3.85 × 10^2 | dLN MHCII B-cells ([5]; 2.5%): 44.30 ± 4.02 MFI × 10^2 | dLN NK cell number ([5]; 2.5%): 3.23 ± 0.68 × 10^4 | dLN NK frequency ([5]; 2.5%): 0.53 ± 0.03% | dLN Neutrophils cell number ([5]; 2.5%): 9.51 ± 1.88 × 10^2 | dLN Total Cellularity ([5]; 2.5%): 5.97 ± 1.06 × 10^6 | dLN B-cells cell number ([5]; 5%): 11.50 ± 1.39 × 10^5 | dLN B-cells frequency ([5]; 5%): 14.70 ± 0.13% | dLN CD4^+ cell number ([5]; 5%): 3.03 ± 0.31 × 10^6 | dLN CD4^+ frequency ([5]; 5%): 39.24 ± 0.83 % | dLN CD8^+ cell number ([5]; 5%): 22.10 ± 2.59 × 10^5 | dLN CD8^+ frequency ([5]; 5%): 28.36 ± 0.20% | dLN CD11b+ cell number ([5]; 5%): 13.40 ± 1.96 × 10^4 | dLN CD11b+ frequency ([5]; 5%): 1.69 ± 0.10 % | dLN CD86 B-cells ([5]; 5%): 879.80 ± 40.32 MFI | dLN CD86 DCs ([5]; 5%): 28.50 ± 0.78 MFI x 10^2 | dLN Dendritic Cells cell number ([5]; 5%): 18.20 ± 3.38 × 10^4 | dLN Dendritic Cells frequency ([5]; 5%): 2.28 ± 0.20% | dLN Eosinophils cell number ([5]; 5%): 22.80 ± 6.04 × 10^2 | dLN MHCII B-cells ([5]; 5%): 43.10 ± 1.85 MFI × 10^2 | dLN MHCII DCs ([5]; 5%): 58.90 ± 2.65 MFI × IQ^2 | dLN NK cell number ([5]; 5%): 4.78 ± 0.67 × 10^4 | dLN NK frequency ([5]; 5%): 0.61 ± 0.04% | dLN Total Cellularity ([5]; 5%): 7.78 ± 0.90 × 10^6
